Test results: ChEMBL document CHEMBL1944532, “Synthesis and evaluation of anticancer activity of some novel 6-aryl-2-(p-sulfamylphenyl)-pyridazin-3(2H)-ones” (Eur J Med Chem, 2012)
Calls of active or inactive are those of the source. The calls are words filed in the database; no cut-off is given here.

Experiments:
786-0 = experiment: Cytotoxicity against human 786-0 cells after 48 hrs by SRB assay; format: functional; conditions: 786-0, 48 h
How it was run: (§1)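 NCI ~60-line panel in RPMI-1640 with 5% fetal calf serum and 2 mM L-glutamine, pre-incubated 24 h. Compound in DMSO tested at five 10-fold concentrations (10^-4 to 10^-8 M) with 48 h continuous exposure. Growth measured by sulforhodamine B protein assay. GI50 (50% net growth inhibition), TGI (total inhibition) and LC50 (50% net cell death) derived from dose-response.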

HCC 2998 = experiment: Cytotoxicity against human HCC2998 cells assessed as cell growth at 10 uM after 48 hrs by SRB assay; format: functional; conditions: HCC 2998, 48 h, read-out: Activity
How it was run: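 NCI primary single-dose screen at 10^-5 M against the ~60 human tumour cell line panel. Cells grown in RPMI-1640 with 5% fetal calf serum and 2 mM L-glutamine and pre-incubated 24 h before compound addition. Compound added from DMSO solution with 48 h exposure. Growth read by sulforhodamine B protein staining.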

KM12 = experiment: Cytotoxicity against human KM12 cells after 48 hrs by SRB assay; format: functional; conditions: KM12, 48 h
How it was run: (§2)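 NCI five-dose screen on the ~60-line human tumor panel. Cells grown in RPMI-1640 with 5% fetal calf serum and 2 mM L-glutamine, seeded at line-dependent density and preincubated 24 h. Compound added from DMSO at 10-fold dilutions from 10^-4 to 10^-8 M, continuous exposure 48 h. Growth read by sulforhodamine B protein stain. GI50, TGI and LC50 derived per line.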

NCI-H322M = experiment: Cytotoxicity against human NCI-H322M cells assessed as cell growth at 10 uM after 48 hrs by SRB assay; format: functional; conditions: read-out: Activity
How it was run: (§3)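 NCI primary single-dose screen at 10^-5 M against the full panel of about 60 human tumor cell lines. Cells were in RPMI-1640 with 5% fetal calf serum and 2 mM L-glutamine and preincubated 24 h. Compound was given in DMSO with 48 h exposure. Growth was estimated by sulforhodamine B protein assay.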

M14 = experiment: Cytotoxicity against human M14 cells after 48 hrs by SRB assay; format: functional; conditions: M14, 48 h; how it was run: as §2
ACHN = experiment: Cytotoxicity against human ACHN cells after 48 hrs by SRB assay; format: functional; how it was run: as §1
PC-3 = experiment: Cytotoxicity against human PC3 cells assessed as cell growth at 10 uM after 48 hrs by SRB assay; format: functional; conditions: PC-3, 48 h, read-out: Activity; how it was run: as §3
SF-295 [1] = experiment: Antitumor activity against human SF295 cells implanted in mouse dosed qd for 4 days by formazan dye-based hollow fiber assay; format: functional, organism-based
How it was run: (§4)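 Cells grown inside polyvinylidene fluoride hollow fibers; each line implanted into both intraperitoneal and subcutaneous compartments in mice. Compound given ip at two doses on a QD x 4 schedule. Fibers then recovered and viable cell mass measured by formazan dye conversion. Scored 2 per dose giving ≥50% reduction in viable cell mass (%T/C 50).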

SF-295 [2] = experiment: Cytotoxicity against human SF295 cells after 48 hrs by SRB assay; format: functional; conditions: SF-295, 48 h; how it was run: as §2
COLO 205 = experiment: Antitumor activity against human COLO205 cells implanted in mouse dosed qd for 4 days by formazan dye-based hollow fiber assay; format: functional, organism-based; how it was run: as §4
SNB-75 = experiment: Cytotoxicity against human SNB75 cells after 48 hrs by SRB assay; format: functional; conditions: SNB-75, 48 h
How it was run: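 NCI 60-cell-line five-dose screen. Cells were grown in 1640 medium with 5% fetal calf serum and 2 mM L-glutamine, with inoculum density set by cell line, and pre-incubated 24 h. Compound in DMSO was added at 10^-4 to 10^-8 M (10-fold steps) with 48 h continuous exposure. Growth was read by SRB protein assay, and GI50, TGI and LC50 were derived from dose-response.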

HL-60(TB) = experiment: Cytotoxicity against human HL-60(TB) cells assessed as cell growth at 10 uM after 48 hrs by SRB assay; format: functional; conditions: HL-60, 48 h, read-out: Activity
How it was run: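 NCI primary one-dose screen at 10^-5 M against about 60 human tumor cell lines. Cells pre-incubated 24 h, then compound in DMSO added for 48 h. Cell growth read by sulforhodamine B protein assay.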

HOP-92 = experiment: Cytotoxicity against human HOP92 cells after 48 hrs by SRB assay; format: functional; conditions: HOP-92, 48 h; how it was run: as §1
A549 = experiment: Cytotoxicity against human A549/ATCC cells after 48 hrs by SRB assay; format: functional; conditions: A549, 48 h; how it was run: as §1
NCI-H23 = experiment: Cytotoxicity against human NCI-H23 cells after 48 hrs by SRB assay; format: functional; conditions: NCI-H23, 48 h; how it was run: as §2

CCc1ccc(-c2ccc(=O)n(-c3ccc(S(N)(=O)=O)cc3)n2)cc1
LC50 (50% net cell kill) (786-0): > 100 µM
GI50 (786-0; read-out: GI50): 10.2 µM
GI50 (786-0; read-out: pGI50 (converted)): 10.2 µM
TGI (786-0; read-out: pTGI (converted)): 63.1 µM
growth at 10 µM (HCC 2998): 53.9%
LC50 (50% lethal concentration) (KM12): > 100 µM
GI50 (KM12; read-out: GI50): 486 nM
GI50 (KM12; read-out: pGI50 (converted)): 490 nM
TGI (KM12; read-out: pTGI): > 100 µM
growth at 10 µM (NCI-H322M): 115%
LC50 (M14): > 100 µM
GI50 (M14; read-out: GI50): 335 nM
GI50 (M14; read-out: pGI50 (converted)): 339 nM
TGI (M14; read-out: pTGI (converted)): 4.9 µM
GI50 (ACHN): 10.5 µM
CC50 (ACHN; read-out: pLC50 (the source's name) (converted)): > 100 µM
TGI (ACHN; read-out: pTGI): > 100 µM
growth at 10 µM (PC-3): 35%
Activity (SF-295 [1]): inactive
LC50 (SF-295 [2]): 75.9 µM
GI50 (SF-295 [2]; read-out: GI50): 554 nM
GI50 (SF-295 [2]; read-out: pGI50 (converted)): 550 nM
TGI (SF-295 [2]; read-out: pTGI (converted)): 17.4 µM
Activity (COLO 205): inactive
LC50 (SNB-75): > 100 µM
GI50 (SNB-75; read-out: GI50): 1760 nM
GI50 (SNB-75; read-out: pGI50 (converted)): 1740 nM
TGI (SNB-75; read-out: pTGI (converted)): 28.8 µM
growth at 10 µM (HL-60(TB)): -4.27%
LC50 (HOP-92): > 100 µM
GI50 (HOP-92; read-out: GI50): 17.3 µM
GI50 (HOP-92; read-out: pGI50 (converted)): 17.4 µM
TGI (HOP-92; read-out: pTGI (converted)): 75.9 µM
LC50 (A549): > 100 µM
GI50 (A549; read-out: GI50): 2580 nM
GI50 (A549; read-out: pGI50 (converted)): 2570 nM
TGI (A549; read-out: pTGI): > 100 µM
LC50 (NCI-H23): > 100 µM
GI50 (NCI-H23; read-out: GI50): 16.9 µM
GI50 (NCI-H23; read-out: pGI50 (converted)): 17 µM
TGI (NCI-H23; read-out: pTGI): > 100 µM
